Assay results reported in ChEMBL document CHEMBL1629494, “New amino acid esters of salicylanilides active against MDR-TB and other microbes” (Eur J Med Chem, 2010).
Converted amounts (≈) assume the structure as drawn.

Columns and labels:
Type in all cases: functional
[1] = Selectivity index, ratio of IC50 for human PBMC to MIC for multidrug-resistant Mycobacterium tuberculosis 357/2005
Summary of the method: (§1)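 SI = PBMC IC50 (MTT cytotoxicity) divided by the MIC against the named M. tuberculosis strain. MIC taken after 14 days of incubation at 37 °C by the micromethod.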

[2] = Selectivity index, ratio of IC50 for human PBMC to MIC for multidrug-resistant Mycobacterium tuberculosis 53/2009; summary of the method: as §1
[3] = Selectivity index, ratio of IC50 for human PBMC to MIC for multidrug-resistant Mycobacterium tuberculosis 362/1998; summary of the method: as §1
[4] = Selectivity index, ratio of IC50 for human PBMC to MIC for multidrug-resistant Mycobacterium tuberculosis 9449/2007; summary of the method: as §1
[5] = test system: Mycobacterium tuberculosis; assay: Antimycobacterial activity against multidrug-resistant Mycobacterium tuberculosis 357/2005 after 14 days by micromethod; settings: 357/2005, 336 h
Summary of the method: (§2)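 Clinical MDR/XDR M. tuberculosis strains, all resistant to INH, RIF, rifabutine and streptomycin, some with further resistances. Tested by the MIC micromethod across a concentration series descending from 1000.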

[6] = test system: Mycobacterium tuberculosis; assay: Antimycobacterial activity against multidrug-resistant Mycobacterium tuberculosis 357/2005 after 21 days by micromethod; settings: 357/2005, 504 h; summary of the method: as §2
[7] = test system: Mycobacterium tuberculosis; assay: Antimycobacterial activity against multidrug-resistant Mycobacterium tuberculosis 53/2009 after 14 days by micromethod; settings: 53/2009, 336 h; summary of the method: as §2
[8] = test system: Mycobacterium tuberculosis; assay: Antimycobacterial activity against multidrug-resistant Mycobacterium tuberculosis 53/2009 after 21 days by micromethod; settings: 53/2009, 504 h
Summary of the method: (§3)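 MDR M. tuberculosis strains, all resistant to INH, RIF, rifabutine and streptomycin (9449/2007 to these four). Micromethod with compounds added as DMSO solutions in a twofold series from 1000 μmol/L downward; lowest level used 1 μmol/L. Incubated at 37 °C and read at 14 and 21 days; MIC is the lowest concentration giving growth inhibition.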

[9] = test system: Mycobacterium tuberculosis; assay: Antimycobacterial activity against extensively drug resistant Mycobacterium tuberculosis Praha 1 after 14 days by micromethod; settings: Praha 1, 336 h; summary of the method: as §2
[10] = test system: Mycobacterium tuberculosis; assay: Antimycobacterial activity against extensively drug resistant Mycobacterium tuberculosis Praha 1 after 21 days by micromethod; settings: Praha 1, 504 h; summary of the method: as §2
[11] = test system: Mycobacterium tuberculosis; assay: Antimycobacterial activity against extensively drug resistant Mycobacterium tuberculosis Praha 131 after 14 days by micromethod; settings: Praha 131, 336 h; summary of the method: as §2
[12] = test system: Mycobacterium tuberculosis; assay: Antimycobacterial activity against extensively drug resistant Mycobacterium tuberculosis Praha 131 after 21 days by micromethod; settings: Praha 131, 504 h; summary of the method: as §2
[13] = test system: Mycobacterium tuberculosis; assay: Antimycobacterial activity against multidrug-resistant Mycobacterium tuberculosis 362/1998 after 14 days by micromethod; settings: 362/199, 336 h; summary of the method: as §2
[14] = test system: Mycobacterium tuberculosis; assay: Antimycobacterial activity against multidrug-resistant Mycobacterium tuberculosis 362/1998 after 21 days by micromethod; settings: 362/1998, 504 h; summary of the method: as §2
[15] = test system: Mycobacterium tuberculosis; assay: Antimycobacterial activity against multidrug-resistant Mycobacterium tuberculosis 9449/2007 after 14 days by micromethod; settings: 9449/2007, 336 h; summary of the method: as §3
[16] = test system: Mycobacterium tuberculosis; assay: Antimycobacterial activity against multidrug-resistant Mycobacterium tuberculosis 9449/2007 after 21 days by micromethod; settings: 9449/2007, 504 h; summary of the method: as §3

In the case of CC(=O)N[C@@H](Cc1ccccc1)C(=O)Oc1ccc(Cl)cc1C(=O)Nc1ccc(Cl)c(Cl)c1, the “Selectivity Index” value [1] was 22, the “Selectivity Index” value [2] was 22 and the “Selectivity Index” value [3] was 22. The “Selectivity Index” value [4] was 22, the MIC [5] was 2 µM (≈ 1.01 µg/mL) and the MIC [6] was 2 µM (≈ 1.01 µg/mL). It also gave an MIC [7] of 1 µM (≈ 0.506 µg/mL), an MIC [8] of 2 µM (≈ 1.01 µg/mL) and an MIC [9] of 1 µM (≈ 0.506 µg/mL). The MIC [10] was 2 µM (≈ 1.01 µg/mL), the MIC [11] was 2 µM (≈ 1.01 µg/mL) and the MIC [12] was 2 µM (≈ 1.01 µg/mL). It also gave an MIC [13] of 1 µM (≈ 0.506 µg/mL), an MIC [14] of 2 µM (≈ 1.01 µg/mL) and an MIC [15] of 2 µM (≈ 1.01 µg/mL). For the same compound, the MIC [16] was 4 µM (≈ 2.02 µg/mL).
In the case of CC(=O)N[C@@H](Cc1ccccc1)C(=O)Oc1ccc(Cl)cc1C(=O)Nc1ccc(C(F)(F)F)cc1, the “Selectivity Index” value [1] was 6.1, the “Selectivity Index” value [2] was 6.1 and the “Selectivity Index” value [3] was 6.1. For the same compound, the “Selectivity Index” value [4] was 6.1, the MIC [5] was 1 µM (≈ 0.505 µg/mL) and the MIC [6] was 2 µM (≈ 1.01 µg/mL). The MIC [7] was 1 µM (≈ 0.505 µg/mL), the MIC [8] was 1 µM (≈ 0.505 µg/mL) and the MIC [9] was 1 µM (≈ 0.505 µg/mL). The MIC [10] was 2 µM (≈ 1.01 µg/mL), the MIC [11] was 1 µM (≈ 0.505 µg/mL) and the MIC [12] was 2 µM (≈ 1.01 µg/mL). For the same compound, the MIC [13] was 1 µM (≈ 0.505 µg/mL), the MIC [14] was 1 µM (≈ 0.505 µg/mL) and the MIC [15] was 2 µM (≈ 1.01 µg/mL). It also gave an MIC [16] of 2 µM (≈ 1.01 µg/mL).
In the case of CC(=O)N[C@@H](Cc1ccccc1)C(=O)Oc1ccc(Br)cc1C(=O)Nc1ccc(C(F)(F)F)cc1, the “Selectivity Index” value [1] was 24.1, the “Selectivity Index” value [2] was 24.1 and the “Selectivity Index” value [3] was 24.1. For the same compound, the “Selectivity Index” value [4] was 24.1, the MIC [5] was 2 µM (≈ 1.1 µg/mL) and the MIC [6] was 2 µM (≈ 1.1 µg/mL). The MIC [7] was 1 µM (≈ 0.549 µg/mL), the MIC [8] was 2 µM (≈ 1.1 µg/mL) and the MIC [9] was 1 µM (≈ 0.549 µg/mL). It also gave an MIC [10] of 2 µM (≈ 1.1 µg/mL), an MIC [11] of 2 µM (≈ 1.1 µg/mL) and an MIC [12] of 2 µM (≈ 1.1 µg/mL). For the same compound, the MIC [13] was 1 µM (≈ 0.549 µg/mL), the MIC [14] was 1 µM (≈ 0.549 µg/mL) and the MIC [15] was 1 µM (≈ 0.549 µg/mL). For the same compound, the MIC [16] was 2 µM (≈ 1.1 µg/mL).
Compound NNC(=O)c1ccncc1 [ISONIAZID] has an MIC [5] of 14.6 µM (≈ 2 µg/mL), an MIC [6] of 14.6 µM (≈ 2 µg/mL) and an MIC [7] of 14.6 µM (≈ 2 µg/mL). The MIC [8] was 14.6 µM (≈ 2 µg/mL), the MIC [9] was 14.6 µM (≈ 2 µg/mL) and the MIC [10] was 14.6 µM (≈ 2 µg/mL). It also gave an MIC [11] of 14.6 µM (≈ 2 µg/mL), an MIC [12] of 14.6 µM (≈ 2 µg/mL) and an MIC [13] of 14.6 µM (≈ 2 µg/mL). It also gave an MIC [14] of 14.6 µM (≈ 2 µg/mL), an MIC [15] of 58.3 µM (≈ 8 µg/mL) and an MIC [16] of 58.3 µM (≈ 8 µg/mL).
